Assay results taken from the EternaBench riboswitch data.

Test system: MS2 coat protein
Assay: apparent Kd, MS2 coat protein; higher = weaker binding; RNA-MaP array
Outline: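 Apparent Kd is the median of per-cluster binding-curve fits for designed RNAs transcribed from sequenced DNA templates on an Illumina sequencing chip. The RNAs were incubated at room temperature with fluorescently labeled MS2 coat protein at 1.5 nM to 3 μM, with or without input ligand, and designs measured on fewer than 10 clusters were excluded.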

[1] = designed as: ON switch for flavin mononucleotide, no ligand
[2] = ligand present: flavin mononucleotide, designed as: ON switch for flavin mononucleotide
[3] = designed as: OFF switch for flavin mononucleotide, no ligand
[4] = ligand present: flavin mononucleotide, designed as: OFF switch for flavin mononucleotide

Sequence	apparent Kd [1] [nM]	apparent Kd [2] [nM]	apparent Kd [3] [nM]	apparent Kd [4] [nM]	other results
GAAAUCAGAGAGAAGGGUUUACAUCCGACAUGAGGAUCACCCAUGUAGUAAAACUACGACAACUAACAGGAUAUCACUGGCACC	208	176	–	–	–
UCUCAAAUAAAUAUCAUACAUGAGGAUCACCCAUGUCACCGAUAGGAUAUGCGCGUUUCCCACCUGCAGAAGGAUCAAACUGUA	15.4	13.4	–	–	–
ACGGUAGUACAUGAGGAUCACCCAUGUGGUUUUCUAAGAGGAUAGGAUAUACGUCCAAGCGGCAGGUAGAAGGAUCGAGUUUGC	–	–	41.7	34	–
UAGGGUCUGUCGCGACAUGAGGAUCACCCAUGUGCUUAGUCAAGAAGGGCGGACAUGCAAAACCCGCAGGAUAUUGUAUGCACU	–	–	254	59.5	–
GCCUUAGGGGCAGGAUAUUUCGAGGACCUCAACAUGAGGAUCACCCAUGUACCGCAAUCGUCUCUAAAGAAGGGCCUCUUGCUC	53.9	28.5	–	–	–
AAGUAGGAAGGAUAUACAUGAGGAUCACCCAUGUAAGGCAUUUGGCUAUAAUCGUUAAGUAGAAGGUCCUGCCG	–	–	8.6	8.2	–
CAAGUAGUGGCAUUAACAUGAGGAUCACCCAUGUUGUGCGUCAGAAGGGCUCUAAUGGAUAACCAGCAGGAUAUGAUUUUCAUC	6.92	6.89	–	–	–
CCCGGUGAUGUCAAACAUGAGGAUCACCCAUGUCUUCACCAUAGAAGGCGCUUUAUUCUAGCUAGCGAGGAUAUAUGGUUUCAG	–	–	39.6	44.6	–
UUAUUGGUAGGAUAUACAUGAGGAUCACCCAUGUGUCACGCAAAUUAGUAUGUCAAAUGUAGAAGGACCAAAUA	–	–	20.5	30.2	–
GUUGAGGUGGUAGGAUAUAGUUUACACAUGAGGAUCACCCAUGUAUUCUAGACUUCAAGCCUCACCUAGAAGGACCCGUGCAAA	–	–	4.91	4.75	–
GACAGAAAGUCAGGAUAUGAACGGUCAUGACAUGAGGAUCACCCAUGUUUCUUGUGCACCCUGCGUCAGAAGGGACUAGUGAGG	19.3	12.8	–	–	–
GUUAAAGAACGAGGAUAUAUUUGGUGAGGAGUACACAUGAGGAUCACCCAUGUCCAUCCUAUUCCAUAGAAGGCGUAGAGUUUU	6.71	6.95	–	–	–
UCUAGAUCAUCGUGACAUGAGGAUCACCCAUGUCUGCGGGCAAGAAGGUGGUCGUUGUCUAACACCAAGGAUAUUGAGGGAGGU	51.5	30.4	–	–	–
CACAUGAGGAUCACCCAUGUUCGUUCACUUCAUGUAAUGAUUAGAAGGUCACGCGCCUAUCUGCUGAAGGAUAUAAUCCCGAAA	–	–	11.1	10.1	–
CCUCGUCCGUACAUGAGGAUCACCCAUGUGAGCCCUAAACCCAGAAGGCAAUGAAUACCUAUUCUUGAGGAUAUGGAUCACCGU	–	–	279	185	–
UAAGAAUCAGGAUAUACAGAAAGAUCAACAAAGAGCCAUAAACAUGAGGAUCACCCAUGUAGAAGGGAACAAAU	–	–	8.14	7.77	–
AUGGUGGCUUCAGGAUAUCGCAAGUUAAUACGUCCCACAUGAGGAUCACCCAUGUAACGGUGGGUCGAGAAGGGAACCAUCCCG	–	–	90.8	63.5	–
ACGAAAUCUUAAACUUACGCACAUGAGGAUCACCCAUGUCACUAGGAUAUUAAAACAAAACAAUGUAAGAAGGAGUGAGAAAAG	13.6	11.8	–	–	–

Sequence	apparent Kd [1] [nM]	apparent Kd [2] [nM]	apparent Kd [3] [nM]	apparent Kd [4] [nM]	other results
GCAAGAGAGCAGAAGGUUGAGGGCGUUCCCGUUUACAUGAGGAUCACCCAUGUUGCUAACAUGUCAAAGGAUAUGCCUAACGCU	–	–	70.8	63.8	–
UAGCCUCUUAGAGGAUAUUCAUAAGCACGCAAUGAAGAAGGCUAGGACAAGUGGGACAUGAGGAUCACCCAUGUGGGAAUAUGU	–	–	43.3	36.8	–
GACGCUGCAGGAUAUACUACGAGACUCACCCACAUUAUAUGACAUGAGGAUCACCCAUGUAGAAGGGCAAUGUG	–	–	10.4	12.6	–
CAUGCGGCUAGUGAGCGUGGUGAGUAAAGGCGAGGACCGGUACGGCCGCCACUCGAGGCAAGACAUGAGGAUCACCCAUGUUGUA	–	–	–	–	apparent Kd (designed as: OFF switch for tryptophan, no ligand): 15.1 nM; apparent Kd (ligand present: tryptophan, designed as: OFF switch for tryptophan): 12.9 nM
CCAGGGCGAAACAUGAGGAUCACCCAUGUCCUAGCAACGAUGAGAAGGGUAAACACAAUGUCUUUACAGGAUAUCAACCAUACG	11.2	7.6	–	–	–
GUAUGGGCUGUAAGGAUAUCUAAGCCGGUUGUGGCAGAGAAGGUACAUGAGGAUCACCCAUGUGGACUUGGGUC	–	–	13.9	15.7	–
AGCGCCUUAUCAGGAUAUAUGCGCAUGAAGUAGGUACACAUGAGGAUCACCCAUGUCCGGGGAACAUAGAAGGGAUAGAAGUAG	86.9	48.7	–	–	–
AAACUUACAGGAUAUACAUGAGGAUCACCCAUGUAAACGAAACACCAGGUGAUAGUGGGUAGAAGGGAAUAAAC	–	–	22.7	18.5	–
UGAACCGGAAAGAAGGCCUUGCUUUAACGUACAGGAGGAUAUUUCCUAUUUGUGAGCCUUGACAUGAGGAUCACCCAUGUAUCG	–	–	479	116	–
CGAAUCAACCGGCAGGAUAUGAAAACUAAAACAUGAGGAUCACCCAUGUCGGACAAGAACAUGAUACAGAAGGGCCACGUAACAAG	95.5	26.3	–	–	–
AAGGAGUUAGGAUAUCCGUGCGUUGACAUGAGGAUCACCCAUGUGUUGAUAAACCUACUAGGAGAAGGAACGAUAC	–	–	20.7	15.2	–
GCAGUUGGUCUCUCACAUGAGGAUCACCCAUGUUCUUAGUUUCAGGAUAUAUGAGCGAAUUGCGGAUAGAAGGGAAACAGUCAC	–	–	41.6	49.7	–
CCAGUGGGUGGAGGAUAUGAUGACAAACUGUGUUCAGAAGGCCACCUCAAGACACGAACAUGAGGAUCACCCAUGUCCCAACCU	227	15.8	–	–	–
GAAUGAAUACAAGGAUAUCCCACAUGAGGAUCACCCAUGUAAAUACAAAUGUAAUACGUUGCUAAGGAGAAGGUGUAGAACAAA	113	28.9	–	–	–
GAAAGGGCAAAGAAGGAGGUCCGAGCUCGGCGCCUAGGAUAUUUCUUAACCACAUGAGGAUCACCCAUGUUGACUGUAGUGUGA	–	–	31.5	29	–
UUCGACAGCGUGAGGAUAUCUACAUCGGGUAGGUGAGAGAAGGCACAUGAGGAUCACCCAUGUUCUGAAGAGCA	–	–	16	19.9	–
UGUAGCCGCGAGAAGGUAAGCUAAGGAUGUGGUAUCAACGACUACAUGAGGAUCACCCAUGUGCUUAAGGAUAUCGAGGUGGAG	62.5	104	–	–	–
AGACCCUAGCAGAAGGCCCGCGACAUCCAAGAGGGAGGAUAUGCCACUAGAGCAAGCUUUGCACAUGAGGAUCACCCAUGUCCU	132	56.6	–	–	–
